PolyA inh = blocks polyadenylation in yeast reporter cells | S. cerevisiae SKY197-pL101 polyadenylation reporter, beta-gal luminescence; efflux-impaired pdr1/pdr3 knockout yeast; score 100 = 6 SD above DMSO | activity score, % at 12 µM | 300,000 compounds, 0.02% hits | AID 1875;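 active = lowest replicate activity score at least 50, where 100 means six control SD above control mean; inconclusive = lowest score under 50 but half or more replicates reach 50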;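 also: yeast exposed to compound for 9 h at 30 °C; higher score means more reporter readthrough which indicates perturbed polyadenylation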
NLRP3 yeast inh = inhibitors of NALP3 inflammasome in yeast; AID 2825; Yeast reconstituted NLRP3/ASC/caspase-1, beta-gal luminescence, 24 h; 330,000 compounds, 0.39% hits; inhibition, % at 10 µM;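 active = inhibition of 50% or more; inactive = inhibition below 50%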;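 also: plate controls were induced DMSO wells for no effect and uninduced yeast grown without galactose for full effect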
Mot1-301 SUMO = inhibitors of SUMOylation pathway: yeast Mot1-301 growth rescue | S. cerevisiae Mot1-301 growth rescue, ATP luminescence, 38.5C; percent above DMSO median, 100 means doubled | growth rescue, % at 18.8 µM | 320,000 compounds, 1% hits;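 active = every valid replicate shows activation above 250% relative to neutral control wells; inactive = the rest, any valid replicate at or below 250%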;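 also: OY570 slx delta 5 strain wells were the positive control but not used for scaling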
VIM-2 inhibitor = blocks Pseudomonas aeruginosa VIM-2 metallo-beta-lactamase. purified VIM-2, nitrocefin hydrolysis, epi-absorbance fluorescence. inhibition, % at 5.6 µM. 290,000 compounds, 0.89% hits. AID 1527;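 active = inhibition above the mean of all tested compounds plus 3 SD, cutoff set per screening run, cut at about 7.5% in these data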;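 also: red hydrolysis product quenches plate fluorescence so inhibitors raise well fluorescence; 0% = enzyme with DMSO and 100% = DMSO without enzyme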
IMP-1 inh-1 = inhibitors of Pseudomonas aeruginosa IMP-1 metallo-beta-lactamase; purified IMP-1, nitrocefin hydrolysis, epi-absorbance fluorescence; inhibition, % at 5.6 µM; 290,000 compounds, 0.45% hits;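 active = inhibition above the mean plus 3 SD of all compounds in the same screening run, cut at about 4.5% in these data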;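 also: 0% = IMP-1 with DMSO and 100% = DMSO wells lacking enzyme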
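system = purified recombinant IMP-1 beta-lactamase | amount = 0.2 nM IMP-1, as dispensed | medium = HEPES buffer pH 7.1 with ZnSO4 and Brij 35 | times = 25 °C, 15 min preincubation, 25 min reaction | detection = plate fluorescence quenching by hydrolysis product, ex 480/em 530 nm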
NALP1 inh = NALP1 inhibition | S. cerevisiae NALP1/ASC/caspase-1 growth, X-gal OD620, 72 h | inhibition, % at 10 µM | 280,000 compounds, 0.61% hits | AID 2071; in the data active = inhibition mostly above about 24%, no sharp cut-off; inactive = mostly below about 32%
IMP-1 inh-2 = IMP-1 inhibition, counter-screen for VIM-2 inhibitors | shares compounds with VIM-2 inhibitor | inhibition, % at 5.6 µM | purified IMP-1, nitrocefin hydrolysis, epi-absorbance fluorescence | 1,300 tested, under 10 active; call rule not given here;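 also: 0% = enzyme with vehicle and 100% = vehicle without enzyme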
VIM-2 FRET inh = inhibits VIM-2 in FRET assay to exclude epi-absorbance artifacts; shares compounds with VIM-2 inhibitor; purified VIM-2, CCF2 FRET substrate hydrolysis; inhibition, % at 5.6 µM; 1,300 compounds, 23% hits; AID 1857;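 active = inhibition above the mean of all tested compounds plus 3 SD, cut at about 19% in these data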;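 also: 0% = VIM-2 plus DMSO and 100% = no enzyme wells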
TEM-1 inh = TEM-1 inhibition, counter-screen for VIM-2 inhibitors. shares compounds with VIM-2 inhibitor. 1,300 compounds, 3% hits. AID 1866. Purified TEM-1, nitrocefin hydrolysis, epi-absorbance fluorescence. inhibition, % at 5.6 µM;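 active = inhibition above that campaign's mean inhibition plus 3 SD, cut at about 0.46% in these data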;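 also: 0% = TEM-1 with DMSO and 100% = TEM-1 with 100 µM potassium clavulanate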
Target sequence (P62593 whole entry, looked up): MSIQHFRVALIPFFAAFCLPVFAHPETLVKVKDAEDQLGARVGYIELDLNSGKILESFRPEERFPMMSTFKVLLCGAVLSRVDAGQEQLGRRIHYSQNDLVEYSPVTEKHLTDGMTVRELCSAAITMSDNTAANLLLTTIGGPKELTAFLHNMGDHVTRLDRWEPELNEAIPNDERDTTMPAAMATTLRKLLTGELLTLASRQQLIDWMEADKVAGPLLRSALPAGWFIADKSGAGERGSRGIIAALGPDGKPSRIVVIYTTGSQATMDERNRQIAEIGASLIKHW
VIM-2 confirm 2 = confirmation of P. aeruginosa VIM-2 metallo-beta-lactamase inhibitors; shares compounds with VIM-2 inhibitor; purified VIM-2, nitrocefin hydrolysis, epi-absorbance; inhibition, % at 5.6 µM; 1,300 compounds, 96% hits;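 active = inhibition of the VIM-2 beta-lactamase enzyme above about 11% from the earlier first-round screen, limit read from the data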;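 also: 0% = VIM-2 with DMSO and 100% = buffer wells without enzyme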
* marks the source's active call; other numbers are inactive results; ? = inconclusive; / = no result shown. An excerpt weighted towards active compounds, which were near 2.9% of everything screened.

SMILES | PolyA inh | NLRP3 yeast inh | Mot1-301 SUMO | VIM-2 inhibitor | IMP-1 inh-1 | NALP1 inh | IMP-1 inh-2 | VIM-2 FRET inh | TEM-1 inh | VIM-2 confirm 2
COC(=O)C(Cc1ccccc1)NC(=O)CCC(=O)NC(C)CCc1ccccc1 (stereo unspecified) | -5 | 14 | -14 | 1 | 0 | 4 | / | / | / | /
CSc1ccc(C(=O)N2CCC(n3nccc3NC(=O)C3CC3)CC2)cc1 | -3 | -2 | -4 | -2 | -1 | 8 | / | / | / | /
Cc1c(OCC(=O)NCc2ccncc2)ccc2c3c(c(=O)oc12)CCC3 | 1 | 0 | -6 | 50* | -6 | 28 | -2 | -5 | -13 | 57*
O=C(O)c1c(C(=O)O)c(-c2ccc(Br)cc2)n2c1CSC2 | 3 | 2 | 0 | 43* | 1 | 2 | 0 | 68* | -6 | 50*
CC1CC(C)CN(CCCNC(=O)c2ccc3c(c2)NC(=O)C(N2CCCCC2)S3)C1 (stereo unspecified) | 8 | 13 | -22 | -4 | -4 | 13 | / | / | / | /
CCOc1ccc(C(=O)CCC(=O)N2CCN(c3ccc(O)cc3)CC2)cc1 | / | 11 | 72 | / | / | / | / | / | / | /
Cc1cc(C)nc(Nc2cccc(Cl)c2)n1 | -9 | 32 | 0 | -1 | 0 | 16 | / | / | / | /
NC(=O)CC[C@H](NC(=O)c1ccc(Cl)cc1)C(=O)NNC(=O)COc1cccc(Br)c1 | / | -1 | -2 | / | / | / | / | / | / | /
CCOC(=O)c1cnc(-n2nc(C)cc2C)nc1Nc1ccc(N(C)C)cc1 | -55 | 17 | 5 | 26* | -4 | -39 | -5 | -35 | -5 | 75*
COc1ccccc1-c1n[nH]c(=S)n1Cc1ccccc1 | -8 | 19 | 18 | 25* | -2 | 2 | -3 | 52* | -9 | 34*
O=c1[nH]c2ccccc2nc1-c1ccccc1 | -14 | 31 | 12 | -2 | -3 | 11 | / | / | / | /
O=C1C2CC=C(Cl)CC2C(=O)N1CCCCCCN1C(=O)C2CC=C(Cl)CC2C1=O (stereo unspecified) | -2 | -8 | 284 | -3 | -1 | 6 | / | / | / | /
O=C(NCc1ccc2[nH]c3c(c2c1)CCCC3)N1CCOCC1 | -2 | -5 | -11 | 0 | -1 | -8 | / | / | / | /
Cc1ccc2nc3c(c(Nc4ccc5c(c4)OCCO5)c2c1)CCC3 | -1 | 12 | / | 16* | -3 | 43 | -4 | -2 | -7 | 30*
O=C(NC(=S)Nc1ccccc1N1CCCC1)c1ccccc1Br | 8 | 18 | 2 | 17* | -3 | -1 | -3 | 4 | -8 | 2
CN1CCN(c2ccc(NC(=O)c3ccc4ccccc4c3)cc2)CC1 | 14 | 1 | 135 | 25* | -1 | 38 | -1 | -1 | -6 | 34*
Cc1csc(=O)n1CCC(=O)OCC(=O)NNC(=O)c1ccc(Cl)cc1 | / | 24 | / | / | / | / | / | / | / | /
O=C(NC(=S)NCC1CCCO1)c1ccccc1Br (stereo unspecified) | 9 | -23 | 7 | 28* | -1 | 17 | -3 | 52* | -4 | 36*
COCCC(=O)Nc1c(-c2ccccc2)c2cc(Br)ccc2[nH]c1=O | 10 | 29 | 25 | -1 | -3 | -5 | / | / | / | /
O=C1NC(=O)C(c2ccccc2)(c2ccc(O)cc2)N1 (stereo unspecified) | / | 4 | 17 | / | / | / | / | / | / | /
Cc1cc(C)c(NC(=O)CN2CCN(c3ccccn3)CC2)c(C)c1 | -4 | 8 | 0 | -1 | -2 | -4 | / | / | / | /
COc1ccccc1N1CCN(C(=O)CSc2nc3ccccc3[nH]2)CC1 | 13 | 14 | -2 | -4 | 1 | -7 | / | / | / | /
Cn1nc(-c2ccc(C(=O)N3CCN(CCO)CC3)cc2)c2ccccc2c1=O | 13 | 11 | -1 | 65* | -4 | 20 | -3 | 2 | -6 | 69*
Cc1cccc(NC(=O)COc2ccc(-c3nn(C)c(=O)c4ccccc34)cc2)c1 | 6 | 46 | 8 | 16* | -2 | 24 | -3 | 0 | -7 | 18*
CN1CCN(C2=C(NS(=O)(=O)c3ccccc3)C(=O)c3ccccc3C2=O)CC1 | 6 | 10 | 0 | -5 | -4 | -13 | / | / | / | /
SMILES | PolyA inh | NLRP3 yeast inh | Mot1-301 SUMO | VIM-2 inhibitor | IMP-1 inh-1 | NALP1 inh | IMP-1 inh-2 | VIM-2 FRET inh | TEM-1 inh | VIM-2 confirm 2
CCN=C1S/C(=C/c2ccc(-c3ccc(Cl)cc3C(=O)O)o2)C(=O)N1CC | 16 | 24 | 52 | 13* | 2 | 5 | -3 | 19* | -7 | 16*
CCCCOc1ccc(C(=O)NCC(=O)N2CC=C(c3ccccc3)CC2)cc1 | 4 | 8 | -16 | / | / | / | / | / | / | /
CCN(CC)CCCNC(=O)c1ccc2c(SCC(=O)O)c3c(nc2c1)CCC3 | 14 | 5 | -9 | 2 | -4 | 27 | / | / | / | /
COc1ccccc1N1CC(O)=C(c2nc3ccccc3c(=O)[nH]2)C1=N | -4 | 7 | 7 | 15* | -3 | / | -4 | -6 | -9 | 23*
COc1cccc(OC)c1OCCNCCO | -11 | 4 | -8 | 0 | -2 | 16 | / | / | / | /
COc1ccc(/C(C)=N/NC(=O)CNC(=O)/C=C\c2ccccc2)c(OC)c1 | 2 | 1 | 73 | -2 | -2 | 12 | / | / | / | /
CCN(CC)CCCNC(=O)c1cc2c(Cl)nc3ccccc3c2s1 | 10 | 30 | -10 | 22* | -1 | 19 | -2 | 6 | -6 | 32*
CC(Oc1ccc2c3c(c(=O)oc2c1)CCCC3)C(=O)NC1CC(C)(C)NC(C)(C)C1 (stereo unspecified) | ? | 9 | 9 | 15* | -2 | 14 | -3 | 1 | -6 | 20*
Cc1nnc2c(NC3CCCC3)nc3ccccc3n12 | -8 | 6 | -14 | 12* | -2 | 12 | -3 | -4 | -5 | 23*
Cc1c(NC(C)c2ccccc2O)c(=O)n(-c2ccccc2)n1C (stereo unspecified) | 23 | 2 | 14 | -5 | -5 | 1 | / | / | / | /
Cc1c(Cl)c(-c2n[nH]c(=S)n2-c2ccccc2)nn1C | -3 | 11 | -20 | 19* | -5 | 13 | -3 | 44* | -8 | 27*
Cn1c(C(=O)NCC2CCCO2)cc2c(=O)n(C)c3ccccc3c21 (stereo unspecified) | 8 | 3 | 123 | 15* | -1 | / | -3 | 0 | -6 | 20*
CCOCCCn1c(-c2ccc(Cl)cc2)n[nH]c1=S | -22 | 18 | 36 | 6 | -2 | 1 | / | / | / | /

From PubChem
